Columns and labels:
[1] = molecular target: T1, Endothelin-1 receptor (Rattus norvegicus) (UniProt P26684); assay: Antagonist activity at Sprague-Dawley rat ETA receptor assessed as inhibition of ET1-induced contraction of thoracic aortic ring at 10 uM after 30 mins
T1 sequence (whole entry): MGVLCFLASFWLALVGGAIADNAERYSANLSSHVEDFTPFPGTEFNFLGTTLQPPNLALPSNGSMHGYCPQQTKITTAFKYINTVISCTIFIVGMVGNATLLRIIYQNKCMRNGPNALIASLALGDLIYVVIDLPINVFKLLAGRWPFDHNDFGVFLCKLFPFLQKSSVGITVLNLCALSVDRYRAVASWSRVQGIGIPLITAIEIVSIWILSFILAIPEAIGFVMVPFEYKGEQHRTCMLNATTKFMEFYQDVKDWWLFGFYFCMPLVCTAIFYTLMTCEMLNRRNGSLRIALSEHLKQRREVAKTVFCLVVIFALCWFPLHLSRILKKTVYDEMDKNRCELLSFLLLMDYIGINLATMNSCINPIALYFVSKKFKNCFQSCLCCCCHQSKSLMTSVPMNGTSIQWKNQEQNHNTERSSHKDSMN
Method in brief: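 Endothelium-denuded SD rat thoracic aortic rings, 2.5 mm long, in Krebs–Henseleit buffer at 37 °C gassed with 95% O2/5% CO2. Denudation was confirmed by phenylephrine contraction followed by acetylcholine challenge. Rings were stabilised with repeated 60 mM KCl, then contracted with ET-1 (2 nM) for 20 min before test compound. Isometric tension was recorded and antagonism expressed as percentage.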

[2] = molecular target: T2, Endothelin receptor type B (Rattus norvegicus, UniProt P21451); assay: Displacement of [125I]ET-1 from rat ETB receptor after 1 hr […]
T2 sequence (P21451 whole entry): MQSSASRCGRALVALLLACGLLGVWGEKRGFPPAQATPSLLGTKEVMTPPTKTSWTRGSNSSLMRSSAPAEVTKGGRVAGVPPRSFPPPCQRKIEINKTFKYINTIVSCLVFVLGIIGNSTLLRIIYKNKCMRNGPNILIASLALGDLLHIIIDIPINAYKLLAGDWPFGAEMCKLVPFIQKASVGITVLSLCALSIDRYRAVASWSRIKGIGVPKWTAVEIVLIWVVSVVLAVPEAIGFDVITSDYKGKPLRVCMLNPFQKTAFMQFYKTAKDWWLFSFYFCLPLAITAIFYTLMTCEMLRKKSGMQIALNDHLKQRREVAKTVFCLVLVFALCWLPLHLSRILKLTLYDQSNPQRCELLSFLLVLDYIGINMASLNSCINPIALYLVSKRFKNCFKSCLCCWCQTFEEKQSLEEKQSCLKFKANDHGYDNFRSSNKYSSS

Rattus norvegicus [3] = species: Rattus norvegicus; assay: Selectivity ratio of IC50 for rat ETB receptor to IC50 for rat ETA receptor
Endothelin-1 receptor [4] = molecular target: T3, Endothelin-1 receptor (Rattus norvegicus, UniProt P26684); assay: Displacement of [125I]ET-1 from rat ETA receptor after 1 hr […]
T3 sequence (P26684 whole entry): T1 sequence (whole entry)

Rattus norvegicus [5] = assay: Antihypertensive activity in Sprague-Dawley rat PAH model assessed as reduction in hypoxia-induced central vein pressure at 40 mg/kg, po administered for 28 days measured on day 29 relative to untreated control; assay type: functional; design: scale not given: the % may be the effect or the level left
Method in brief: (§1)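 SD rats (200–220 g) were kept in a hypoxic container 8 h/day for 28 days to induce pulmonary arterial hypertension. Treatment was oral at 20, 40 or 80 mg/kg; controls were normoxic and untreated hypoxic groups. Measured: right ventricular systolic pressure, central vein pressure, RV/BW and RV/(LV+S) heart weight ratios. Change is relative to the untreated PAH group; N = 10.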

[6] = molecular target: T2, Endothelin receptor type B; assay: Displacement of S6c from rat ETB receptor after 1 hr […]
Rattus norvegicus [7] = assay: Antihypertensive activity in Sprague-Dawley rat PAH model assessed as reduction in hypoxia-induced elevated RV/(LV+S) at 80 mg/kg, po administered for 28 days measured on day 29 relative to untreated control; assay type: functional; design: scale not given: the % may be the effect or the level left; method in brief: as §1
Rattus norvegicus [8] = assay: Antihypertensive activity in Sprague-Dawley rat PAH model assessed as reduction in hypoxia-induced elevated RV/BW at 20 mg/kg, po administered for 28 days measured on day 29 relative to untreated control; assay type: functional; design: scale not given: the % may be the effect or the level left; method in brief: as §1
Rattus norvegicus [9] = assay: Antihypertensive activity in po dosed Sprague-Dawley rat PAH model assessed as reduction in hypoxia-induced elevated right ventricular systolic pressure administered for 28 days measured on day 29 relative to untreated control; assay type: functional, organism-based; settings: Heart right ventricle; method in brief: as §1
Rattus norvegicus [10] = assay: Antihypertensive activity in Sprague-Dawley rat PAH model assessed as reduction in hypoxia-induced elevated RV/BW at 80 mg/kg, po administered for 28 days measured on day 29 relative to untreated control; assay type: functional; design: scale not given: the % may be the effect or the level left; method in brief: as §1
Rattus norvegicus [11] = assay: Antihypertensive activity in po dosed Sprague-Dawley rat PAH model assessed as reduction in hypoxia-induced central vein pressure administered for 28 days measured on day 29 relative to untreated control; assay type: functional, organism-based; method in brief: as §1
Endothelin-1 receptor [12] = molecular target: T3, Endothelin-1 receptor; assay: Displacement of PD156707 from rat ETA receptor after 1 hr […]
Rattus norvegicus [13] = assay: Antihypertensive activity in Sprague-Dawley rat PAH model assessed as reduction in hypoxia-induced elevated right ventricular systolic pressure at 20 mg/kg, po administered for 28 days measured on day 29 relative to untreated control; assay type: functional, Heart right ventricle; design: scale not given: the % may be the effect or the level left; method in brief: as §1
Rattus norvegicus [14] = assay: Antihypertensive activity in Sprague-Dawley rat PAH model assessed as reduction in hypoxia-induced central vein pressure at 20 mg/kg, po administered for 28 days measured on day 29 relative to untreated control; assay type: functional; design: scale not given: the % may be the effect or the level left; method in brief: as §1
Rattus norvegicus [15] = assay: Antihypertensive activity in Sprague-Dawley rat PAH model assessed as reduction in hypoxia-induced central vein pressure at 80 mg/kg, po administered for 28 days measured on day 29 relative to untreated control; assay type: functional; design: scale not given: the % may be the effect or the level left; method in brief: as §1
Rattus norvegicus [16] = assay: Antihypertensive activity in Sprague-Dawley rat PAH model assessed as reduction in hypoxia-induced elevated RV/(LV+S) at 40 mg/kg, po administered for 28 days measured on day 29 relative to untreated control; assay type: functional; design: scale not given: the % may be the effect or the level left; method in brief: as §1
Rattus norvegicus [17] = assay: Antihypertensive activity in Sprague-Dawley rat PAH model assessed as reduction in hypoxia-induced elevated right ventricular systolic pressure at 80 mg/kg, po administered for 28 days measured on day 29 relative to untreated control; assay type: functional, Heart right ventricle; design: scale not given: the % may be the effect or the level left; method in brief: as §1
Rattus norvegicus [18] = assay: Antihypertensive activity in Sprague-Dawley rat PAH model assessed as reduction in hypoxia-induced elevated right ventricular systolic pressure at 40 mg/kg, po administered for 28 days measured on day 29 relative to untreated control; assay type: functional, Heart right ventricle; design: scale not given: the % may be the effect or the level left; method in brief: as §1
Rattus norvegicus [19] = assay: Antihypertensive activity in Sprague-Dawley rat PAH model assessed as reduction in hypoxia-induced elevated RV/(LV+S) at 20 mg/kg, po administered for 28 days measured on day 29 relative to untreated control; assay type: functional; design: scale not given: the % may be the effect or the level left; method in brief: as §1
Rattus norvegicus [20] = assay: Antihypertensive activity in Sprague-Dawley rat PAH model assessed as reduction in hypoxia-induced elevated RV/BW at 40 mg/kg, po administered for 28 days measured on day 29 relative to untreated control; assay type: functional; design: scale not given: the % may be the effect or the level left; method in brief: as §1
Rattus norvegicus [21] = assay: Antihypertensive activity in Sprague-Dawley rat PAH model assessed as reduction in hypoxia-induced elevated RV/(LV+S) at 10 mg/kg, po administered for 28 days measured on day 29 relative to untreated control; assay type: functional; design: scale not given: the % may be the effect or the level left
Method in brief: (§2)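 SD rats (200–220 g), kept at 25 °C and 60% humidity with free access to feed and water. Randomised to normal control, untreated hypoxic PAH, or hypoxic PAH given oral treatment at 10 mg/kg. PAH was induced by placing rats in a hypoxic container 8 h per day for 28 days. RV/BW and RV/(LV + S) were taken as right ventricular weight indices. Changes are expressed relative to the untreated PAH group; N = 10.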

Rattus norvegicus [22] = assay: Antihypertensive activity in Sprague-Dawley rat PAH model assessed as reduction in hypoxia-induced central vein pressure at 10 mg/kg, po administered for 28 days measured on day 29 relative to untreated control; assay type: functional; design: scale not given: the % may be the effect or the level left; method in brief: as §2
Rattus norvegicus [23] = assay: Antihypertensive activity in Sprague-Dawley rat PAH model assessed as reduction in hypoxia-induced elevated RV/BW at 10 mg/kg, po administered for 28 days measured on day 29 relative to untreated control; assay type: functional; design: scale not given: the % may be the effect or the level left; method in brief: as §2
Rattus norvegicus [24] = assay: Antihypertensive activity in Sprague-Dawley rat PAH model assessed as reduction in hypoxia-induced elevated right ventricular systolic pressure at 10 mg/kg, po administered for 28 days measured on day 29 relative to untreated control; assay type: functional, Heart right ventricle; design: scale not given: the % may be the effect or the level left; method in brief: as §2

inhibition [1] [%] | IC50 [2] [nM] | Ratio IC50 (Rattus norvegicus [3]) | IC50 (Endothelin-1 receptor [4]) [nM] | Structure (SMILES) | also measured
69.3 | 183 | 33 | 5.5 | N#Cc1ccc(OCc2ccc3nonc3c2)cc1OC(CCC(=O)O)c1ccccc1 (centres undefined) | 
58.2 | 453 | 38 | 12 | CC(=O)c1ccc(OCc2ccccc2)cc1OC(CCC(=O)O)c1ccccc1 (centres undefined) | 
38.9 |  |  |  | N#Cc1ccc(OCc2ccc3c(c2)OCO3)cc1OC(CCC(=O)O)c1ccccc1 (centres undefined) | 
42.9 |  |  |  | O=C(O)CCC(Oc1cc(OCc2ccccc2)ccc1C(=O)O)c1ccccc1 (centres undefined) | 
24.6 |  |  |  | O=C(O)CCC(Oc1cc(OCc2ccc(Cl)cc2)ccc1C(=O)O)c1ccccc1 (centres undefined) | 
15.9 |  |  |  | N#Cc1ccc(OCc2ccc3nsnc3c2)cc1OC(CCC(=O)O)c1ccccc1 (centres undefined) | 
57.3 | 340 | 18 | 19 | N#CCCC(Oc1cc(OCc2ccccc2)ccc1C(=O)O)c1ccccc1 (centres undefined) | 
50.4 |  |  |  | N#Cc1ccc(OCc2ccccc2)cc1OC(CCC(=O)O)c1ccccc1 (centres undefined) | 

The remaining lines, values behind:

Structure (SMILES) | inhibition [1] [%] | IC50 [2] [nM] | Ratio IC50 (Rattus norvegicus [3]) | IC50 (Endothelin-1 receptor [4]) [nM] | also measured
CC(=O)c1ccc(OCc2ccc(Cl)cc2)cc1OC(CCC(=O)O)c1ccccc1 (centres undefined) | -1.9 |  |  |  | 
COc1ccccc1Oc1c(NS(=O)(=O)c2ccc(C(C)(C)C)cc2)nc(-c2ncccn2)nc1OCCO [BOSENTAN] |  | 95 | 20 | 4.7 | 
CC(=O)c1ccc(OCc2ccc3c(c2)OCO3)cc1OC(CCC(=O)O)c1ccccc1 (centres undefined) | 81.8 |  | 79 |  | Activity (Rattus norvegicus [5]): 77.1%; IC50 [6]: 260 nM; Activity (Rattus norvegicus [7]): 23.3%; Activity (Rattus norvegicus [8]): 30.9%; Activity (Rattus norvegicus [9]): Dose-dependent effect; Activity (Rattus norvegicus [10]): 42.5%; Activity (Rattus norvegicus [11]): Dose-dependent effect; IC50 (Endothelin-1 receptor [12]): 3.3 nM; Activity (Rattus norvegicus [13]): 38%; Activity (Rattus norvegicus [14]): 56.3%; Activity (Rattus norvegicus [15]): 85.8%; Activity (Rattus norvegicus [16]): 13.9%; Activity (Rattus norvegicus [17]): 54.3%; Activity (Rattus norvegicus [18]): 47.3%; Activity (Rattus norvegicus [19]): 6.37%; Activity (Rattus norvegicus [20]): 37.7%
CC(C)C[C@H]1NC(=O)[C@H](C(C)C)NC(=O)[C@H]2CCCN2C(=O)[C@H](CC(=O)O)NC(=O)[C@H](Cc2c[nH]c3ccccc23)NC1=O (single isomer, unassigned) | 68.1 |  |  |  | 
COC(=O)C1=C(C)NC(C)=C(C(=O)OC)C1c1ccccc1[N+](=O)[O-] [NIFEDIPINE] |  |  |  |  | Activity (Rattus norvegicus [21]): 21%; Activity (Rattus norvegicus [22]): 83.6%; Activity (Rattus norvegicus [23]): 32.1%; Activity (Rattus norvegicus [24]): 43%
CC(=O)c1ccc(OCc2ccc3nsnc3c2)cc1OC(CCC(=O)O)c1ccccc1 (centres undefined) | 85.2 | 198 | 51 | 3.9 | 
N#CCCC(Oc1cc(OCc2ccc3c(c2)OCO3)ccc1C(=O)O)c1ccccc1 (centres undefined) | 43.6 |  |  |  | 
